Assay results: PubChem BioAssay
Activity calls are given as the source filed them.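 Rule for the calls, unless noted: active = inhibition of the reporter signal at or above 50%; inactive = inhibition below 50%.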

How the values were obtained:
[1] = inhibitors of TNFa-induced NFkB p65 translocation, primary screen, imaging, HUVEC, MLSMR starter and 10KST1 sets (AID 438;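 active = inhibition above 20% together with a positive visual image hit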;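 note: compound added about 3h40 before a 20 min TNFalpha stimulation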;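 for inhibition: signal is the nuclear over cytoplasmic p65 intensity ratio per well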); conditions: HUVEC TNFa-induced p65 nuclear translocation; cell count: measured here: nuclei count (cytotoxicity indicator), at 2.08 µM; inhibition: at 2 µM, stronger effect = higher value, 0% TNFa-plus-vehicle, 100% no-TNFa wells
[2] = reduction of polyQ htt aggregates in cells – imaging, exon1htt(103Q)mCFP cells, high-content imaging, primary screen (AID 483;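 active = visual image review flags a hit and inhibition of aggregation exceeds 20%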;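 note: compound exposure lasted 3 days before fixation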;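 for nuclei count: percent of the per-plate median nuclei count of sample wells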); conditions: exon1htt(103Q)mCFP cell line, aggregate imaging, at 2 µM; inhibition of aggregation: stronger effect = higher value; nuclei count: measured here: cell count, toxicity
[3] = endothelial E-selectin expression blockers – imaging, HUVEC, immunofluorescence, MLSMR starter and 10KST1 sets, primary screen (AID 487;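 active = visually confirmed hit in the image check and inhibition above 20%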;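 for inhibition: signal is fraction of cell area covered by stained E-selectin grains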;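 for nuclei count: 100% = median nuclei count of all wells on the same plate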); conditions: HUVEC TNFalpha-induced E-selectin immunofluorescence imaging, at 2 µM; inhibition: stronger effect = higher value; nuclei count: measured here: cell number, toxicity
[4] = molecular target: Voltage-gated potassium channel subunit beta-2 (Rattus norvegicus) (UniProt P62483); assay: inhibitors of rat Kvbeta2 reductase activity – biochemical, NADPH fluorescence, primary screen (AID 622;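 active = fluorescence slope higher than the sample average by over 3 SD, cut at about -0.22 in these data, passing the limit was not always enough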;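 note: slope of raw intensity against log time taken from 70 to 1610 s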); conditions: recombinant KvBeta, 4-cyanobenzaldehyde reduction, at 10 µM, stronger effect = higher value
[5] = molecular target: Voltage-gated potassium channel subunit beta-2 (Rattus norvegicus) (UniProt P62483); assay: enhancers of rat Kvbeta2 NADPH turnover – biochemical, NADPH fluorescence, primary screen (AID 623;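 active = NADPH fluorescence slope more negative than the mean of all samples by about 3 SD, 99.7% confidence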;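 note: fluorescence intensity change per second fitted from 20 to 320 s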); conditions: Recombinant KvBeta, NADPH fluorescence decrease slope, 10 min; at 10 µM; stronger effect = lower value
[6] = molecular target: Alpha-2C adrenergic receptor (Homo sapiens) (UniProt P18825); assay: compounds altering alpha2C-coupled GIRK flux – cell-based, HEK293 alpha2C/GIRK1/2, thallium flux, primary screen (AID 624;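 active = fluorescence slope after compound addition differing from the mean of all screened samples at 99.7% confidence, in either direction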;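 note: slope of fluorescence ratio to pre-addition baseline per second over 15 to 24 s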); conditions: thallium flux BTC fluorescence, at 10 µM, actives lie on both sides
[7] = inhibitors of larval lipid processing in zebrafish, primary screen, whole organism, PED6 fluorescence, gall bladder and intestine (AID 686;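 active = a full or partial loss of lipid-probe fluorescence in the fish gall bladder, intestine or both, judged by eye; inactive = no fluorescence loss, or compound toxic to the fish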;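 note: larvae 5 to 7 days old with five fish per well; signal comes from phospholipase A2 cleavage of quenched PED6 carried via bile; overnight exposure to compound and PED6 before scoring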); conditions: Zebrafish larvae PED6 lipid processing, fluorescence scoring; screened at 20 µM (by protocol)
In short: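 Test system – live zebrafish larvae aged 5-7 days, whole organism · Buffer or medium – E3 fish medium · Reagent – quenched phospholipase substrate PED6, 100 nM final, ingested by larvae · Doses – 20 µM single dose · Incubation – overnight compound and PED6 incubation · Technique – visual fluorescence microscopy scoring of gall bladder, gut · Read-out basis – visual per-well fluorescence inhibition score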

[8] = blockers of RIG-like receptor reporter activation – cell-based, Sendai virus stimulus, luciferase, 10K MLSCN set, TLR/RLR signaling modifier project, primary screen (AID 602276;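 active = inhibition at or above 50% at 10 µM; inactive = inhibition below 50%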;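 note: firefly luciferase from ISG56 promoter only with Renilla not read in this screen; 0% = Sendai virus plus DMSO and 100% = medium plus DMSO without virus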); conditions: HEK293 RL24 IRF3 luciferase reporter, at 10 µM, stronger effect = higher value
[9] = TLR3 IRF3 reporter activation blockers – cell-based, poly I:C stimulus, luciferase, 10K MLSCN set, primary screen (AID 602277); conditions: HEK293-TLR3 RL24 IRF3 luciferase reporter, at 10 µM, stronger effect = higher value

Chain of Alpha-2C adrenergic receptor (Homo sapiens) (P18825 whole entry, looked up): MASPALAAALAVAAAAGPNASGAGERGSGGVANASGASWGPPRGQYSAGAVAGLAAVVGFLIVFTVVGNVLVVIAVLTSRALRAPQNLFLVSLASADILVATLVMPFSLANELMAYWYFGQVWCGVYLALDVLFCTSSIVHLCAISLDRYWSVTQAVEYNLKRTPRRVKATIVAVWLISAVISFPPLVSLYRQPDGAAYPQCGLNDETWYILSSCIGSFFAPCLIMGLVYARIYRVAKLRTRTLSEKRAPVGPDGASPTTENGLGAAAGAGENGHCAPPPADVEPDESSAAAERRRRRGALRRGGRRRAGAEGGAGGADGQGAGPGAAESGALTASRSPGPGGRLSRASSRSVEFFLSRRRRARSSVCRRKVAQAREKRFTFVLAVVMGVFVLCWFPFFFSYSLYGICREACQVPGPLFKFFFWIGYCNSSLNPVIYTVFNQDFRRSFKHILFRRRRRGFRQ
Chain of Voltage-gated potassium channel subunit beta-2 (Rattus norvegicus) (P62483 whole entry, looked up): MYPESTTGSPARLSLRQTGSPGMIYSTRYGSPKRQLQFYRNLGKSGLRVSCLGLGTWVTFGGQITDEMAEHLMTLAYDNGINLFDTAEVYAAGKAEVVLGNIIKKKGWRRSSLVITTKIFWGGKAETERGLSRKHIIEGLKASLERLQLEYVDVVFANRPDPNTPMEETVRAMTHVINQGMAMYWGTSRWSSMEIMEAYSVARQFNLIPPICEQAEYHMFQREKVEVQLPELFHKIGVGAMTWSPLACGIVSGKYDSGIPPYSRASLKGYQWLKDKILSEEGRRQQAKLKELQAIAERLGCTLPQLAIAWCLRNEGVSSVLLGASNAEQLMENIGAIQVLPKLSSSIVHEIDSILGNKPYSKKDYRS

| Compound | cell count [1] | inhibition [1] | inhibition of aggregation [2] | nuclei count [2] | inhibition [3] | nuclei count [3] | fluorescence slope [4] | NADPH fluorescence slope [5] | slope [6] | outcome [7] | inhibition [8] | inhibition [9] |
| --- | --- | --- | --- | --- | --- | --- | --- | --- | --- | --- | --- | --- |
| COc1nc(-c2ccc(Cl)cc2)ccc1-c1noc(-c2ccncc2)n1 | 332 | 1.5% (inactive) | -4.2% (inactive) | 97.5% | -31.6% (inactive) | 114% | -0.223 (inactive) | -1.2e-07 (inactive) | 0.00449 (inactive) | inactive | 6.3% (inactive) | -7.25% (inactive) |
| N#Cc1c(N)oc(-c2cccs2)c1-c1cccs1 | 508 | 2.6% (inactive) | -9.8% (inactive) | 93.1% | -29.4% (inactive) | 120% | -0.306 (inactive) | -3e-05 (inactive) | 0.00454 (inactive) | inactive | -45.9% (inactive) | 50.6% (active) |
| Cn1c(=O)c2c(nc(NCCCO)n2Cc2cccc(Br)c2)n(C)c1=O | 705 | -1.8% (inactive) | 1.7% (inactive) | 108% | 25.3% (inactive) | 92.8% | -0.349 (inactive) | -4.6e-05 (inactive) | 0.00493 (inactive) | inactive | 14.9% (inactive) | 14.1% (inactive) |
| COc1ccccc1-n1c(SCC(=O)NC(C)(C)C)nnc1-c1ccco1 | 662 | -13.1% (inactive) | 6.2% (inactive) | 87.8% | -53% (inactive) | 117% | -0.504 (inactive) | -2.6e-05 (inactive) | 0.0043 (inactive) | inactive | 10.4% (inactive) | 15.6% (inactive) |
| Cc1nc2c(-c3ccccc3)c(C)[nH]n2c(=O)c1Cl | 277 | -8.3% (inactive) | 2.3% (inactive) | 109% | -5.5% (inactive) | 84.2% | -0.485 (inactive) | 3e-05 (inactive) | 0.00434 (inactive) | inactive | -11.4% (inactive) | -22.1% (inactive) |
| O=C(c1ccco1)c1nnn(Cc2ccccc2)c1-c1ccccc1 | 346 | -4.3% (inactive) | 4% (inactive) | 122% | -90% (inactive) | 116% | -0.347 (inactive) | 7.1e-06 (inactive) | 0.00349 (inactive) | inactive | -4.9% (inactive) | 0.479% (inactive) |
| O=C(O)CCC(=O)NC1CCCCC1NC(=O)CCC(=O)O (centres undefined) | 488 | 4% (inactive) | -8.6% (inactive) | 104% | -189% (inactive) | 129% | -0.394 (inactive) | -6.2e-05 (inactive) | 0.00623 (inactive) | inactive | 5.12% (inactive) | 3.98% (inactive) |
| CCC(=O)N(Cc1ccco1)c1nc(-c2cc(OC)ccc2OC)cs1 | 643 | -8% (inactive) | 18.8% (inactive) | 100% | -11.7% (inactive) | 101% | -0.397 (inactive) | -4.8e-05 (inactive) | 0.00497 (inactive) | inactive | 8.75% (inactive) | 7.6% (inactive) |
| COc1cc(C(=O)NCC(=O)OCC(=O)c2ccc[nH]2)cc(OC)c1OC | 383 | -23% (inactive) | 10.7% (inactive) | 101% | -64.2% (inactive) | 107% | -0.458 (inactive) | -4.1e-05 (inactive) | 0.00501 (inactive) | inactive | 13.9% (inactive) | 16.7% (inactive) |
| COc1ccc(-c2nnc(SCc3nnc(-c4ccc(Cl)cc4)o3)n2-c2ccccc2)cc1 | 565 | -13.6% (inactive) | 12.1% (inactive) | 106% | 17.2% (inactive) | 138% | -0.398 (inactive) | -6.2e-05 (inactive) | 0.00535 (inactive) | inactive | -45% (inactive) | -62.8% (inactive) |
| C(=N\n1cnnc1)/c1cccc(OCCOc2ccccc2)c1 | 237 | 7.1% (inactive) | 0% (inactive) | 96% | -33.2% (inactive) | 108% | -0.351 (inactive) | -3.7e-05 (inactive) | 0.00586 (inactive) | inactive | -29.6% (inactive) | -51.4% (inactive) |
| CN(c1ccccc1C(=O)NCC1CCCO1)S(C)(=O)=O (centres undefined) | 314 | 3.8% (inactive) | 4.6% (inactive) | 94.8% | -12.5% (inactive) | 93.8% | -0.444 (inactive) | -3.7e-05 (inactive) | 0.00536 (inactive) | inactive | 15.7% (inactive) | 14.6% (inactive) |
| CCCCn1c(SCc2ccc(Cl)cc2)nc2c1c(=O)[nH]c(=O)n2C | 396 | 9% (inactive) | 8.8% (inactive) | 109% | -1.3% (inactive) | 98.4% | -0.347 (inactive) | -4.9e-05 (inactive) | 0.00466 (inactive) | inactive | 10.9% (inactive) | 14.5% (inactive) |
| FC(F)Oc1cccc2cccnc12 | 538 | -5.8% (inactive) | -5.4% (inactive) | 103% | 67.2% (active) | 82.3% | -0.345 (inactive) | -1.3e-05 (inactive) | 0.00451 (inactive) | inactive | 10.2% (inactive) | 9.81% (inactive) |
| O=C(CCCn1c(=O)[nH]c2ccsc2c1=O)N1CCN(c2ccccn2)CC1 | 665 | -5.2% (inactive) | -1% (inactive) | 97.2% | -13.1% (inactive) | 106% | -0.386 (inactive) | -4.1e-05 (inactive) | 0.00451 (inactive) | inactive | 8.33% (inactive) | 13.1% (inactive) |
| CCOC(=O)c1cc(CC)sc1NC(=O)COC | 324 | -6% (inactive) | -9.4% (inactive) | 86.3% | 34% (inactive) | 80% | -0.321 (inactive) | -7.5e-06 (inactive) | 0.00509 (inactive) | inactive | 2.16% (inactive) | 4.15% (inactive) |
| c1cnc(NCCNc2ncccn2)nc1 | 709 | -5% (inactive) | 11.9% (inactive) | 132% | -57.1% (inactive) | 124% | -0.346 (inactive) | -4.1e-05 (inactive) | 0.00555 (inactive) | inactive | 5.48% (inactive) | 2.33% (inactive) |
| O=C(CN1CCN(Cc2ccccc2)CC1)NCC1COc2ccccc2O1 (centres undefined) | 531 | -6.7% (inactive) | -7% (inactive) | 95.7% | -17.6% (inactive) | 94.9% | -0.356 (inactive) | -7.8e-05 (inactive) | 0.00497 (inactive) | inactive | 12.2% (inactive) | 98.2% (active) |
| O=C(NCCCN1CCOCC1)c1cc(-c2ccc(Cl)cc2)on1 | 264 | -1.8% (inactive) | -1.6% (inactive) | 102% | -8.4% (inactive) | 113% | -0.294 (inactive) | 1.2e-05 (inactive) | 0.00493 (inactive) | inactive | 6.84% (inactive) | -3.16% (inactive) |
| CC12CN3CCN(CC(C3)C1(O)CN1CCCCC1)C2 (centres undefined) | 305 | 1.7% (inactive) | -16.8% (inactive) | 111% | -66.3% (inactive) | 121% | -0.347 (inactive) | -5.6e-05 (inactive) | 0.00521 (inactive) | inactive | 10.7% (inactive) | 35.8% (inactive) |
| CCOC(=O)N1CCN(C(=O)CN(C2CCCCC2)S(=O)(=O)c2ccc(F)cc2)CC1 | 645 | -10.7% (inactive) | 18.3% (inactive) | 81.3% | -51.6% (inactive) | 108% | -0.355 (inactive) | -7.3e-05 (inactive) | 0.00492 (inactive) | inactive | 21.5% (inactive) | 81.8% (active) |
| CC(C)(C)NS(=O)(=O)c1ccc(CCC(=O)O)cc1 | 395 | 4.2% (inactive) | -0.1% (inactive) | 82.6% | -68.6% (inactive) | 110% | -0.456 (inactive) | -4.3e-05 (inactive) | 0.00422 (inactive) | inactive | 9.55% (inactive) | 4.51% (inactive) |
| Cc1ccc(S(=O)(=O)NCC(=O)OCC(=O)Nc2ncc(Cl)cc2Cl)cc1 | 412 | -0.4% (inactive) | -19.2% (inactive) | 115% | -42.3% (inactive) | 114% | -0.465 (inactive) | -4.6e-05 (inactive) | 0.00472 (inactive) | inactive | 17.2% (inactive) | 25.7% (inactive) |
| C1=C(CCNc2ncnc3c2cnn3-c2ccccc2)CCCC1 | 355 | 2.8% (inactive) | 17.1% (inactive) | 91.5% | -22.4% (inactive) | 124% | -0.375 (inactive) | -6.3e-05 (inactive) | 0.00514 (inactive) | inactive | -36.5% (inactive) | -142% (inactive) |
| COC(=O)c1ccc(CSc2nc3ccccc3s2)o1 | 483 | -6.3% (inactive) | -4% (inactive) | 126% | -0.4% (inactive) | 104% | -0.47 (inactive) | -1.1e-05 (inactive) | 0.00436 (inactive) | inactive | -35.6% (inactive) | -50.2% (inactive) |
| Cc1nn(Cc2ccccc2)c(C)c1NC(=O)c1cc(-c2ccco2)on1 | 408 | -8.1% (inactive) | -15.5% (inactive) | 101% | -15.3% (inactive) | 101% | -0.347 (inactive) | -6.8e-06 (inactive) | 0.00588 (inactive) | inactive | 9.89% (inactive) | 12.8% (inactive) |
| Cc1c(Cl)cccc1NC(=O)CCN1CCCCCC1 | 221 | 14.6% (inactive) | -8.7% (inactive) | 90.4% | -108% (inactive) | 143% | -0.414 (inactive) | -3.3e-05 (inactive) | 0.00752 (inactive) | inactive | 13.4% (inactive) | 20.3% (inactive) |
